High-throughput results (PubChem)
A selection: hits, their analogues and other compounds. The true share with any hit is near 3.9%.
STAT3 act: increases IL-6 driven STAT3 reporter signal | U3A cells, IL-6 STAT3-luciferase reporter, luminescence; 100% = signal with IL-6 EC80 alone | activation (% of control), % at 5.6 µM | 0.91% of 190,000 active;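 active = activation above the screen-wide mean of compound activation plus 3 SD, cut at about 130% in these data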;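 note: 0% = background luminescence of wells with medium and substrate only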
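Assay system – human STAT1-deficient U3A cells with stable STAT3-luciferase reporter · Also added – IL-6 (33 ng/mL) · Schedule – compound 1 h, then IL-6 6 h at 37 °C · Technique – reporter luminescence signal · Evaluation – % activation versus median of IL-6-stimulated wells · Benchmarks – IL-6-only wells as 100% reference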
APP 5'UTR act: APP 5'UTR luciferase reporter activation; activation, % at 2 µM; 1% of 190,000 active; SH-SY5Y APP 5'UTR luciferase reporter, luminescence; zero percent = DMSO vehicle wells;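 active = activation above a set limit, based on mean plus 3 SD of controls, cut at about 140% in these data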
STAT1 act: increases IFN-gamma driven STAT1 reporter signal | 2.6% of 200,000 active | activation (% of control), % at 5.5 µM | NIH 3T3 STAT1-luciferase reporter, luminescence; 100% = IFN-gamma alone, no compound;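 active = activation above the screen-wide mean activation plus 3 SD, cut at about 130% in these data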;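 note: raw ratio to IFN-gamma control signal so 100% means no change and 0% no light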
Pf gamet viab: P. falciparum stage V gametocyte viability inhibition; inhibition, % at 10.9 µM; P. falciparum stage V gametocytes, ATP luminescence, 24 h; 0.065% of 150,000 active;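 active = inhibition above the mean plus 3 SD of compounds within the control limits, set per campaign, cut at about 38% in these data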;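 note: 0% = DMSO wells and 100% = medium only without gametocytes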
NF-kB neuron act: compounds increasing NF-kB expression in human neuronal cells | fold change at 12.5 µM | NF-kB reporter expression; hits give high values | 1.6% of 190,000 active | AID 1239; in the data active = fold change above about 3.3
STAT1 blocker: inhibitors of IFN-gamma induced STAT1 signaling; AID 920; NIH 3T3 STAT1-luciferase reporter, luminescence; inhibition, % at 5.5 µM; 0.35% of 200,000 active;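 active = inhibition above a set limit, the mean inhibition across all tested compounds plus 3 SD, cut at about 34% in these data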;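 note: 0% = IFN-gamma with DMSO and 100% = IFN-gamma with 300 µM nifuroxazide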
* hit, by the source's call.

How did Clc1ccc(Nc2ccc(Cl)nn2)cc1 do in these assays?
Pf gamet viab: 10

Results for CCN(CC)c1ccc(/C=N/NC(=S)NC)c(O)c1 ?
STAT3 act: 96; APP 5'UTR act: -13; STAT1 act: 117; Pf gamet viab: -21; NF-kB neuron act: 5.9*; STAT1 blocker: -18

Results for CC(=O)Nc1ccc2c(c1)ncn2-c1ccc(C)cc1 ?
STAT3 act: 97; APP 5'UTR act: 225*; STAT1 act: 146*; Pf gamet viab: -1; NF-kB neuron act: 5.1*; STAT1 blocker: -48

Results for Cc1ccc(NCc2ccc(O)c3ncccc23)cc1 ?
STAT3 act: 100; APP 5'UTR act: 7; STAT1 act: 107; Pf gamet viab: -11; NF-kB neuron act: 1.4; STAT1 blocker: -9

What do the screens show for `COc1ccc(-c2ccc(N)cn2)cn1`?
Pf gamet viab: 1

Results for Cc1nnc(Sc2nc3ccccc3o2)c2ccccc12 ?
STAT3 act: 118; APP 5'UTR act: 15; STAT1 act: 97; Pf gamet viab: -6; NF-kB neuron act: 1.8; STAT1 blocker: 4

What do the screens show for `COc1ccc2c(c1)c1nnc(SCC(=O)N3C(C)CCCC3C)nc1n2C` (stereo not given)?
STAT3 act: 95; APP 5'UTR act: 7; STAT1 act: 105; Pf gamet viab: -21; NF-kB neuron act: 0.43; STAT1 blocker: -5

How did Cc1sc2nc(C)n(/N=C/N(C)C)c(=O)c2c1C do in these assays?
Pf gamet viab: 0

What do the screens show for `COc1ccc(C(=O)Nc2cc(OC)c(Cl)cc2Cl)cc1`?
STAT3 act: 122; APP 5'UTR act: 9; STAT1 act: 117; NF-kB neuron act: 1.5; STAT1 blocker: -19

What do the screens show for `O=C(NCc1nc(-c2ccc(C(F)(F)F)cc2)no1)Nc1ccc(OC(F)(F)F)cc1`?
Pf gamet viab: -20

How did Cc1ccc(NC(=O)c2ccco2)c([N+](=O)[O-])c1 do in these assays?
STAT3 act: 100; APP 5'UTR act: 39; STAT1 act: 139*; Pf gamet viab: 21; STAT1 blocker: -45

Results for COc1ccc(CC(=O)Nc2nc3ccccc3[nH]2)cc1 ?
Pf gamet viab: 32

What do the screens show for `O=S(=O)(c1ccc2c(c1)OCCO2)N1CCN(c2ncnc3sccc23)CC1`?
STAT3 act: 51; APP 5'UTR act: 1; STAT1 act: 65; Pf gamet viab: -21; NF-kB neuron act: 0.78; STAT1 blocker: 38*

How did COc1ccccc1-n1cnc2cc(NCc3cccs3)ccc21 do in these assays?
STAT3 act: 116; APP 5'UTR act: -93; STAT1 act: 113; NF-kB neuron act: 3.3*; STAT1 blocker: -14

How did CCOC(=O)c1[nH]c2ccc(OC)cc2c1C do in these assays?
STAT3 act: 81; APP 5'UTR act: 31; STAT1 act: 142*; Pf gamet viab: 17; NF-kB neuron act: 1.9; STAT1 blocker: -46

How did CCOC(=O)Nc1nc2ccccc2s1 do in these assays?
STAT3 act: 87; APP 5'UTR act: 56; STAT1 act: 127; NF-kB neuron act: 3.5*; STAT1 blocker: -29

Results for CN1/C(=C\C=N\O)C(C)(C)c2ccccc21 ?
STAT3 act: 95; APP 5'UTR act: 10; STAT1 act: 102; Pf gamet viab: 1; NF-kB neuron act: 1.2; STAT1 blocker: -5

What do the screens show for `COc1cccc(/C=N/N=C(\N)c2nonc2N)c1O`?
STAT3 act: 85; APP 5'UTR act: 30; STAT1 act: 124; Pf gamet viab: 0; NF-kB neuron act: 1.9; STAT1 blocker: -28

Results for O=C(Nc1ccccc1)O[C@@H]1C[C@H]2CCCC(=O)N3CC[C@@H](C1)[C@@H]23 ?
Pf gamet viab: 13

What do the screens show for `O=C(NCc1ccccc1)c1noc2c1CCCCC2`?
STAT3 act: 113; APP 5'UTR act: 66; STAT1 act: 130*; Pf gamet viab: -2; NF-kB neuron act: 1.9; STAT1 blocker: -33

Results for Cc1ccc(C(=O)Nc2ccc(Br)c(C(F)(F)F)c2)cc1 ?
STAT3 act: 98; APP 5'UTR act: 108; STAT1 act: 143*; Pf gamet viab: -16; NF-kB neuron act: 3.2; STAT1 blocker: -47

How did C#CC(=O)N(c1ccc(OC)c(OC)c1)C(C(=O)NC1CCCC1)c1cccs1 (stereo not given) do in these assays?
STAT3 act: 15; APP 5'UTR act: -17; STAT1 act: 68; NF-kB neuron act: 0.13; STAT1 blocker: 36*

How did Cn1cc(/C=N\NC(=O)C2COc3ccccc3O2)c2ccccc21 (stereo not given) do in these assays?
STAT3 act: 104; APP 5'UTR act: 4; STAT1 act: 87; Pf gamet viab: 17; NF-kB neuron act: 1.2; STAT1 blocker: 15

How did CN(C)/C=N/c1ncn(-c2ncc(C(F)(F)F)cc2Cl)n1 do in these assays?
STAT3 act: 109; APP 5'UTR act: 77; STAT1 act: 133*; Pf gamet viab: -5; NF-kB neuron act: 0.81; STAT1 blocker: -36

How did COc1ccc(NC(=O)Nc2ccccc2OC)cc1 do in these assays?
STAT3 act: 96; APP 5'UTR act: 32; STAT1 act: 114; NF-kB neuron act: 2.5; STAT1 blocker: -15

How did Cc1nn2cc(-c3ccccc3)nc2s1 do in these assays?
STAT3 act: 58; APP 5'UTR act: 114; STAT1 act: 144*; Pf gamet viab: -13; NF-kB neuron act: 5.4*; STAT1 blocker: -49

Results for CCN(CC)c1ccc(C(=O)Nc2cccc(F)c2)cc1 ?
STAT3 act: 77; APP 5'UTR act: 181*; STAT1 act: 127; NF-kB neuron act: 8.4*; STAT1 blocker: -30

What do the screens show for `CNC[C@@H]1Oc2ccc(NS(=O)(=O)c3ccc(Cl)cc3)cc2C(=O)N([C@H](C)CO)C[C@@H]1C`?
Pf gamet viab: 3

How did O=c1cc(CN2CCc3ccccc32)nc2sccn12 do in these assays?
STAT3 act: 134*; APP 5'UTR act: 2; STAT1 act: 88; Pf gamet viab: -7; NF-kB neuron act: 0.94; STAT1 blocker: 6

Results for O=C1[C@H]2[C@@H](/C=C/c3ccccc3)N3C(=O)CN(Cc4ccccn4)C(=O)[C@@]3(Cc3ccccc3)[C@H]2C(=O)N1c1ccccc1 ?
Pf gamet viab: -24

What do the screens show for `COc1cc(NC(=O)C2CC2)c(OC)cc1NC(=O)CCC(=O)NC1CCN(Cc2ccccc2)CC1`?
STAT3 act: 105; APP 5'UTR act: 10; STAT1 act: 92; Pf gamet viab: -4; NF-kB neuron act: 0.92; STAT1 blocker: 8

What do the screens show for `Cc1ccc(/C=N/Nc2nc(Cl)c(Cl)cc2Cl)s1`?
STAT3 act: 108; APP 5'UTR act: 71; STAT1 act: 147*; NF-kB neuron act: 2.6; STAT1 blocker: -52

How did Nc1ccc(/C=C/C(=O)c2cccs2)cc1 do in these assays?
STAT3 act: 99; APP 5'UTR act: 143*; STAT1 act: 122; Pf gamet viab: 0; NF-kB neuron act: 5.9*; STAT1 blocker: -26
